Assay [1] concerns the target T1, Calpain-1 catalytic subunit (Rattus norvegicus, UniProt P97571).
T1 sequence (P97571 whole entry): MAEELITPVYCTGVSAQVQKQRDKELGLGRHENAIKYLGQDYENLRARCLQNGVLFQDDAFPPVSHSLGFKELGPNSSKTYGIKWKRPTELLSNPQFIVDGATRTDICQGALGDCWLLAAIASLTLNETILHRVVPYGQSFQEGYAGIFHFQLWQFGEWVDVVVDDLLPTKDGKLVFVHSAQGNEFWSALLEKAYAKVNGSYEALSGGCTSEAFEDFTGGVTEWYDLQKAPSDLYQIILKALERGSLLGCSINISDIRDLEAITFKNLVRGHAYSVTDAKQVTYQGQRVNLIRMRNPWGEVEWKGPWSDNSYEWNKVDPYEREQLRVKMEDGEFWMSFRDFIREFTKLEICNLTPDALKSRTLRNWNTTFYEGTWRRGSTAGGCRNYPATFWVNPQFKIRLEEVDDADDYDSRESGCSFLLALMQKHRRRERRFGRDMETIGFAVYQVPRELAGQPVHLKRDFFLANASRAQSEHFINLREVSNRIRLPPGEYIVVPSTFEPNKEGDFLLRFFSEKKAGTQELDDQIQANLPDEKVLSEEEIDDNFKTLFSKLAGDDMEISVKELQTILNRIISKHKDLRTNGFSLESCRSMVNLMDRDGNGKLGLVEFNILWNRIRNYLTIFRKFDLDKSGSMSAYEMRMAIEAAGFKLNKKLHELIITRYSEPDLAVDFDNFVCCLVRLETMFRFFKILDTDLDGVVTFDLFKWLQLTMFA
The assay can be described thus: Inhibition of rat CAPN1 using BODIPY-labeled casein substrate by fluorometric analysis.

The target of assay [2] is T2, Calpain-2 catalytic subunit (Homo sapiens, UniProt P17655).
T2 sequence (P17655 whole entry): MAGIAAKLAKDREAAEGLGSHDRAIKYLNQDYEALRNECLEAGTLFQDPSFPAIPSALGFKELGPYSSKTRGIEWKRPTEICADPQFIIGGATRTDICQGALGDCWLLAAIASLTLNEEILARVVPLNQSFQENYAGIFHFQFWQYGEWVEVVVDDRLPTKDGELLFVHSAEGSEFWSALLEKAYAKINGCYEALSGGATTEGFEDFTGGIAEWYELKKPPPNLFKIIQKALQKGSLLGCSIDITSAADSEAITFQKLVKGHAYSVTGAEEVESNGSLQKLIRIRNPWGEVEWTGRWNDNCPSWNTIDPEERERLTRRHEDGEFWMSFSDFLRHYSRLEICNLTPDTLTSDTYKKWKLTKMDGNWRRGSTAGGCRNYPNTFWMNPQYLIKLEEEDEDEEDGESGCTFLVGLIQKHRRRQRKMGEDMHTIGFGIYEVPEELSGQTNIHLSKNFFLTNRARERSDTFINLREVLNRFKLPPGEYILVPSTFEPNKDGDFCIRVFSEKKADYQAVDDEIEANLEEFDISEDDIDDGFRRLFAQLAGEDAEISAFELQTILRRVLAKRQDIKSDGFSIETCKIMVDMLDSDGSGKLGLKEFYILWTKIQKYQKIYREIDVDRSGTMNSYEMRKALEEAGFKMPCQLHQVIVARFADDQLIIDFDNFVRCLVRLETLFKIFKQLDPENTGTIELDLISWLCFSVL
Description: Inhibition of CAPN2 using BODIPY-labeled casein substrate by fluorometric analysis. In outline:
(§1)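 Quenched fluorogenic substrate: casein labelled with BODIPY (4,4-difluoro-5,7-dimethyl-4-bora-3a,4a-diaza-s-indacene-3-propionic acid). Proteolysis relieves the quenching, and the resulting rise in fluorescence is the read-out. IC50 was determined with an established protocol at the Lincoln University laboratory.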

Assay [3] is described as follows: Inhibition of ovine CAPN2 using BODIPY-labeled casein substrate by fluorometric analysis. The arrangement: species or system Ovis aries. In outline:
as §1

The nature of assay [4]: Inhibition of ovine CAPN1 using BODIPY-labeled casein substrate by fluorometric analysis. Set-up: species or system Ovis aries. In outline: as §1

Residues, ends and D or L forms follow the SMILES beside them. *: point of attachment. Tos = Cc1ccc(S(=O)(=O)*)cc1; Ms = CS(=O)(=O)*

Take `CC(C)C[C@@H](C=O)NC(=O)[C@H](C(C)C)N(C)S(=O)(=O)c1ccc(F)cc1`: in assay [1], the midpoint of inhibition, the IC50, lay at 21 µM.

`CC(C)C[C@@H]1NC(=O)[C@@H](NC(=O)OCc2ccccc2)Cc2ccc(cc2)OCCC[C@@H](C=O)NC1=O` gave an IC50 in assay [2] of 0.85 µM.

`CCCC[C@H](NS(=O)(=O)c1ccc(F)cc1)C(=O)N[C@H](C=O)CC(C)C` returned an IC50 in assay [1] of 0.26 µM.

On to `Cc1ccc(C(=O)N[C@H](C(=O)N[C@H](C=O)CC(C)C)C(C)C)[nH]1`, for which the figures for the IC50 in assay [3] and in assay [4] were 0.11 µM and 0.34 µM, respectively.

`CC(C)[C@H](NS(=O)(=O)c1ccc(Cl)cc1)C(=O)N[C@H](C=O)Cc1ccccc1` displayed an IC50 in assay [1] of 0.014 µM.

In the case of `CC(C)C[C@@H](C=O)NC(=O)[C@@H](NC(=O)c1ccc(C=O)n1C)C(C)C`, the IC50 in assay [3] and in assay [4] was 0.15 µM each time.

With `CC(C)C[C@@H](C=O)NC(=O)[C@@H](NS(=O)(=O)c1ccc(F)cc1)C(C)C`, the IC50 stood at 0.08 µM in assay [3] and 0.13 µM in assay [4].

For `Cc1ccc(S(=O)(=O)N[C@H](C(=O)N[C@H](C=O)Cc2ccccc2)C(C)C)cc1` (Tos-Val-Phe-aldehyde), the IC50 in assay [1] stood at 0.018 µM.

Consider `CCC[C@H](NS(=O)(=O)c1ccc(F)cc1)C(=O)N[C@H](C=O)CC(C)C`, for which half-maximal inhibition in assay [1] (IC50) required 0.13 µM.

As for `CC(C)C[C@@H](C=O)NC(=O)[C@@H](NC(=O)c1cccs1)C(C)C`, the IC50 in assay [3] came out at 0.1 µM; in assay [4], 0.68 µM.

The compound `CC(C)C[C@@H](C=O)NC(=O)[C@@H](NS(=O)(=O)c1ccc2ccccc2c1)C(C)C` yielded a 50% inhibitory concentration (IC50) in assay [1] of 0.01 µM.

Compound `CC(C)[C@H](NS(=O)(=O)c1ccc(F)cc1)C(=O)N[C@H](C=O)Cc1c[nH]c2ccccc12` returned an IC50 in assay [1] of 0.023 µM.

For the compound `Cc1ccc(S(=O)(=O)N[C@H](C(=O)N[C@H](C=O)CC(C)C)C(C)C)cc1` (Tos-Val-Leu-aldehyde), the IC50 in assay [1] was found to be 0.028 µM.

As for `CC(C)C[C@@H](C=O)NC(=O)[C@@H](NC(=O)c1ccco1)C(C)C`, the concentration for half-maximal inhibition (IC50) in assay [3] came out at 0.135 µM; in assay [4], 0.79 µM.

`CC(C)C[C@@H]1NC(=O)[C@@H](NC(=O)OCc2ccccc2)Cc2ccc(cc2)OCCCCSC[C@@H](CO)NC1=O`: it took 28 µM to reach half-maximal inhibition in assay [2] (IC50).

For the compound `CC(C)C[C@@H](C=O)NC(=O)[C@@H](NC(=O)c1cc(C=O)c[nH]1)C(C)C`, the IC50 was 0.1 µM in assay [3] and 0.53 µM in assay [4].

As for `CC(C)C[C@@H]1NC(=O)[C@@H](NC(=O)OCc2ccccc2)Cc2ccc(cc2)OCCC[C@@H](CO)NC1=O`, 31 µM corresponded to half-maximal inhibition in assay [2] (IC50).

Turning to `CC(C)C[C@@H](C=O)NC(=O)[C@@H](NC(=O)c1ccc[nH]1)C(C)C`, the IC50 in assay [3] amounted to 0.315 µM; in assay [4], 0.65 µM.

As to `CC(C)[C@H](NS(=O)(=O)c1ccc(Cl)cc1)C(=O)N[C@H](C=O)Cc1c[nH]c2ccccc12`, in assay [1], inhibition was half-maximal at 0.013 µM (IC50).

In assay [1], `CC(C)[C@H](NS(=O)(=O)c1ccc(F)cc1)C(=O)N[C@H](C=O)Cc1ccccc1` showed an IC50 of 0.027 µM.

Turning to `COC(=O)c1ccc(C(=O)N[C@H](C(=O)N[C@H](C=O)CC(C)C)C(C)C)[nH]1`, the IC50 in assay [3] is 0.14 µM; in assay [4] it was 0.29 µM.

In assay [1], `CC(C)C[C@@H](C=O)NC(=O)[C@@H](NS(=O)(=O)c1ccc(Cl)cc1)C(C)C` gave an IC50 of 0.031 µM.

`CC(C)C[C@@H](C=O)NC(=O)[C@@H](NC(=O)c1ccc(C=O)s1)C(C)C`: the IC50 in assay [3] was 0.085 µM; in assay [4], 0.44 µM.

Regarding `CC(C)C[C@@H](C=O)NC(=O)[C@@H](NS(C)(=O)=O)C(C)C` (Ms-Val-Leu-aldehyde), half-maximal inhibition in assay [1] (IC50) required 0.83 µM.

On to `CC(C)[C@H](NS(=O)(=O)c1ccc2ccccc2c1)C(=O)N[C@H](C=O)Cc1ccccc1`, for which the IC50 in assay [1] turned out to be 0.014 µM.

Compound `CC(C)[C@@H]1NC(=O)[C@@H](NC(=O)OCc2ccccc2)Cc2ccc(cc2)OCCCC[C@@H](C=O)NC1=O` yielded an IC50 in assay [2] of 0.085 µM.

`CC(C)C[C@@H](C=O)NC(=O)[C@@H](NC(=O)c1ccc(C=O)[nH]1)C(C)C`: the results for the IC50 in assay [3] and in assay [4] were 0.025 µM and 0.29 µM, respectively.

`CC(C)C[C@@H]1NC(=O)[C@@H](NC(=O)OCc2ccccc2)Cc2ccc(cc2)OCCCCSC[C@@H](C=O)NC1=O` gave an IC50 in assay [2] of 1.01 µM.

Regarding `CC(C)C[C@@H](C=O)NC(=O)[C@@H](NC(=O)c1ccc(C=O)o1)C(C)C`, the results for the IC50 in assay [3] and in assay [4] were 0.1 µM and 0.96 µM, respectively.

In assay [1], `CC(C)[C@H](NS(=O)(=O)c1ccc(F)cc1)C(=O)N[C@@H](C)C=O` gave an IC50 of 0.63 µM.

The term IC50 denotes the concentration at which inhibition is half-maximal. Lower therefore signals greater potency in that assay.
